Activity calls are given as the source filed them. No cut-off for these calls is given here.
Assays:
[1] = test system: Mus musculus; test: Compound administered subcutaneously was evaluated for Opioid antagonist activity versus morphine by tail flick antagonism test in mice.; type: functional
Procedure, shortened: (§1)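 Mouse tail-flick test run against morphine, with test agent given subcutaneously. Antagonist AD50 is given in mg/kg with 95% confidence limits.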

[2] = test system: Mus musculus; test: Antinociceptive activity was determined by hot plate test in mice after subcutaneous administration;IA means inactive at 1,10 or 30.0 mg/kg; type: functional, organism-based; design: dose 30 mg/kg
Procedure, shortened: (§2)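 Mice were dosed subcutaneously. Antinociceptive […] is given in mg/kg with 95% confidence limits.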

[3] = test system: Mus musculus; test: Antinociceptive activity was determined by p-phenylquinone-writhing test in mice after subcutaneous administration; type: functional; settings: sc; procedure, shortened: as §2
[4] = test system: Mus musculus; test: Antinociceptive activity was determined by tail flick test in mice after subcutaneous administration; IA means inactive at 1,10 or 30.0 mg/kg; type: functional, organism-based; design: dose 30 mg/kg; procedure, shortened: as §2
[5] = target: Mu-type opioid receptor (Rattus norvegicus, UniProt P33535); test: Compound administered subcutaneously was evaluated for inhibition constant measured as the displacement of [3H]DAGO from rat brain
Procedure, shortened: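 Membranes from adult male Sprague-Dawley rat whole brain minus cerebellum, washed in 20 mM potassium phosphate pH 7.4, about 1 mg protein per tube. [³H]DAGO was added from a 2 nM solution. Nonspecific binding was defined with 10 μM naloxone (final). Incubation 45 min at 25 °C, then glass-fibre filtration and scintillation counting. Ki was derived by Cheng–Prusoff.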

[6] = test system: Mus musculus; test: Compound administered subcutaneously was evaluated for opioid antagonist activity versus morphine by tail flick antagonism test in mice.; type: functional; procedure, shortened: as §1
[7] = test system: Mus musculus; test: Antinociceptive activity was determined by hot plate test in mice after subcutaneous administration at 50 mg/kg; type: functional
Procedure, shortened: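 Mouse hot-plate assay with subcutaneous dosing. Activity is reported as percent effect at a single 50 mg/kg dose.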

[8] = test system: Mus musculus; test: Antinociceptive activity was determined by p-phenylquinone-writhing test in mice after subcutaneous administration; I means inactive at 1,10 or 30.0 mg/kg; type: functional, organism-based; design: dose 30 mg/kg; procedure, shortened: as §2
[9] = test system: Mus musculus; test: Antinociceptive activity was determined by tail flick test in mice after subcutaneous administration; I means inactive at 1,10 or 30.0 mg/kg; type: functional, organism-based; design: dose 30 mg/kg; procedure, shortened: as §2
[10] = test system: Mus musculus; test: Compound administered subcutaneously was evaluated for antinociceptive activity determined by p-phenylquinone-writhing test in mice; type: functional; settings: sc; procedure, shortened: as §2
[11] = test system: Mus musculus; test: Compound administered subcutaneously was evaluated for Opioid antagonist activity versus morphine by tail flick antagonism test in mice 95% confidence limits are in brackets; type: functional; procedure, shortened: as §1

Mu-type opioid receptor, sequence (P33535 whole entry): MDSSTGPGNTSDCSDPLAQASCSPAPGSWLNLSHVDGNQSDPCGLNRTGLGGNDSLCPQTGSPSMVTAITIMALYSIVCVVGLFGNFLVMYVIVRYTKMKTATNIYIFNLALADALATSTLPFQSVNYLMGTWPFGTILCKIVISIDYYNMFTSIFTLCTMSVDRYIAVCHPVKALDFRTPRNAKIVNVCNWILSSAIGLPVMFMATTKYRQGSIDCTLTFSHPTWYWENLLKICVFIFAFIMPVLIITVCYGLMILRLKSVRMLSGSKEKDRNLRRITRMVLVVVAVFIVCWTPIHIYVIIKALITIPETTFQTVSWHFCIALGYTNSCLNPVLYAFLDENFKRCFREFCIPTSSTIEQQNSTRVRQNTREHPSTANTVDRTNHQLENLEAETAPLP

Structure (SMILES) | AD50 [1] | ED50 [2] | ED50 [3] | ED50 [4] | Ki [5] | AD50 [6] | Effect [7] | ED50 [8] | ED50 [9] | ED50 [10] | AD50 [11]
CC[C@]12CCC[C@H]1N(C)CC=C2c1cccc(O)c1 | 2.1 mg/kg | inactive | 35.5 mg/kg | inactive | 84 nM | – | – | – | – | – | –
CN1CC=C(c2cccc(O)c2)[C@@]2(C)CCC[C@@H]12 | – | – | – | – | 81 nM | 1.7 mg/kg | 40% | inactive | inactive | – | –
C=CCN1CC[C@]23c4c5ccc(O)c4O[C@H]2[C@@H](O)C=C[C@H]3[C@H]1C5.Cl [NALORPHINE HYDROCHLORIDE] | – | – | – | inactive | 2 nM | – | – | – | – | 0.6 mg/kg | 2.6 mg/kg

— ChEMBL document CHEMBL1123752, “Hexahydro-1H-1-pyrindines from acid rearrangement of 9-alkylidene-5-(m-methoxyphenyl)-2-methylmorphans. A new structural type of narcotic antagonists” (J Med Chem, 1987)
